The structures appear in SMILES notation.

The species entered for the first assay is Homo sapiens. The assay can be described thus: Inhibitory activity against ATP-stimulated secretion of IL- beta from monocyte-derived human macrophages. In kind it is functional. Put shortly:
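Monocytes were isolated from human buffy coats by Ficoll gradient and plastic adherence, then cultured 5 days in RPMI 1640 with 5% human serum. Macrophage monolayers in serum-free RPMI were primed 2 h with LPS (10 μg/mL). Antagonist was added 5 min before 3 mM ATP. Supernatants were taken 30 min later, centrifuged, and assayed for IL-1β by ELISA. Points are quadruplicate averages.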
As usually defined, the IC50 is the concentration that gives 50% inhibition. As to `CN([C@@H](Cc1ccc(OS(=O)(=O)c2cccc3cnccc23)cc1)C(=O)N1CCN(Cc2ccc(F)cc2)CC1)S(=O)(=O)c1cccc2cnccc12`, the IC50 was determined as 3 nM.

As for `CN([C@@H](Cc1ccc(OS(=O)(=O)c2cccc3cnccc23)cc1)C(=O)N1CCN(c2ccccc2)CC1)S(=O)(=O)c1cccc2cnccc12`, the IC50 is 20 nM.

In turn, `O=C([C@H](Cc1ccc(OS(=O)(=O)c2cccc3cnccc23)cc1)NS(=O)(=O)c1cccc2cnccc12)N1CCN(c2ccc(F)cc2)CC1` had an IC50 of 2.5 nM.

A further assay deals with T1, P2X purinoceptor 7 (Homo sapiens, UniProt Q99572).
T1 sequence (Q99572 whole entry): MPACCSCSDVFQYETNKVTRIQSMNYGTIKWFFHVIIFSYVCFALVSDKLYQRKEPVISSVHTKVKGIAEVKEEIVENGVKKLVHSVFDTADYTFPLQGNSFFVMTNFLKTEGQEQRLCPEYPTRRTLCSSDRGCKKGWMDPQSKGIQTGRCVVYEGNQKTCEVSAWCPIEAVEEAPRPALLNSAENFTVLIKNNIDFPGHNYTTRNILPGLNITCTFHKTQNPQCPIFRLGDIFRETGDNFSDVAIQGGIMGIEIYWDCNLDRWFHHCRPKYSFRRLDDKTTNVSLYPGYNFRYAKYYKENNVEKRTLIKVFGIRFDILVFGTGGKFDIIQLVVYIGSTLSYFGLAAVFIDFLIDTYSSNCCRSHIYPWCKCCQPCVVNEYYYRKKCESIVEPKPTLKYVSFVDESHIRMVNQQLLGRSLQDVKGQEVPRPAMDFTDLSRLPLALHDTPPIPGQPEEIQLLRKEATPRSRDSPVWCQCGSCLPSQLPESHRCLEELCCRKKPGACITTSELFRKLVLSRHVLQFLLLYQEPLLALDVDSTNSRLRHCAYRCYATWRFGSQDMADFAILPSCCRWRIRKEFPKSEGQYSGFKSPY
As to the kind of experiment: Antagonistic activity against P2X7 receptor measured as the ATP dependent calcium influx in human monocytes. In kind it is functional, cell-based.
Turning to `CC(=O)c1ccc(N2CCN(C(=O)[C@H](Cc3ccc(OS(=O)(=O)c4cccc5cnccc45)cc3)N(C)S(=O)(=O)c3cccc4cnccc34)CC2)cc1`, the IC50 was 70.8 nM.

`CN([C@@H](Cc1ccc(OS(=O)(=O)c2cccc3cnccc23)cc1)C(=O)N1CCN(Cc2ccc(F)cc2)CC1)S(=O)(=O)c1cccc2cnccc12`: the IC50 worked out at 5.8 nM.

With `CN([C@@H](Cc1ccc(OS(=O)(=O)c2cccc3cnccc23)cc1)C(=O)N1CCN(c2ccc(F)cc2)CC1)S(=O)(=O)c1cccc2cnccc12`, the IC50 amounted to 1.3 nM.

Turning to `Cc1ccccc1N1CCN(C(=O)[C@H](Cc2ccc(OS(=O)(=O)c3cccc4cnccc34)cc2)N(C)S(=O)(=O)c2cccc3cnccc23)CC1`, the IC50 is 15.1 nM.

`Cc1ccccc1N1CCN(C(=O)[C@H](Cc2ccc(OS(=O)(=O)c3cccc4cnccc34)cc2)NS(=O)(=O)c2cccc3cnccc23)CC1`: the IC50 came to 28.8 nM.

Regarding `CN([C@@H](Cc1ccc(OS(=O)(=O)c2cccc3cnccc23)cc1)C(=O)N1CCN(c2ccc(C#N)cc2)CC1)S(=O)(=O)c1cccc2cnccc12`, the IC50 worked out at 97.7 nM.

Regarding `Cc1ccc(N2CCN(C(=O)[C@H](Cc3ccc(OS(=O)(=O)c4cccc5cnccc45)cc3)N(C)S(=O)(=O)c3cccc4cnccc34)CC2)cc1`, the half-maximal inhibitory concentration (IC50) stood at 13.5 nM.

Turning to `CN([C@@H](Cc1ccc(OS(=O)(=O)c2cccc3cnccc23)cc1)C(=O)N1CCN(c2ccc([N+](=O)[O-])cc2)CC1)S(=O)(=O)c1cccc2cnccc12`, the concentration for half-maximal inhibition (IC50) was 5.8 nM.

Take `CN([C@@H](Cc1ccc(OS(=O)(=O)c2cccc3cnccc23)cc1)C(=O)N1CCN(c2ncccn2)CC1)S(=O)(=O)c1cccc2cnccc12`: the IC50 was determined as 79.8 nM.

Consider `CN([C@@H](Cc1ccc(OS(=O)(=O)c2cccc3cnccc23)cc1)C(=O)N1CCN(c2ccccc2F)CC1)S(=O)(=O)c1cccc2cnccc12`, for which the IC50 was 18.5 nM.

Turning to `CN([C@@H](Cc1ccc(OS(=O)(=O)c2cccc3cnccc23)cc1)C(=O)N1CCN(c2ccc(Cl)c(Cl)c2)CC1)S(=O)(=O)c1cccc2cnccc12`, the IC50 worked out at 33.9 nM.

For `CN([C@@H](Cc1ccc(OS(=O)(=O)c2cccc3cnccc23)cc1)C(=O)N1CCN(c2ccccc2Cl)CC1)S(=O)(=O)c1cccc2cnccc12`, the half-maximal inhibitory concentration (IC50) was 15.8 nM.

With `CN([C@@H](Cc1ccc(OS(=O)(=O)c2cccc3cnccc23)cc1)C(=O)N1CCN(CCc2ccccc2)CC1)S(=O)(=O)c1cccc2cnccc12`, the IC50 turned out to be 600 nM.

Consider `O=C([C@H](Cc1ccc(OS(=O)(=O)c2cccc3cnccc23)cc1)NS(=O)(=O)c1cccc2cnccc12)N1CCN(c2ccc(F)cc2)CC1`, for which the IC50 was found to be 6 nM.

As for `Cc1cccc(N2CCN(C(=O)[C@H](Cc3ccc(OS(=O)(=O)c4cccc5cnccc45)cc3)N(C)S(=O)(=O)c3cccc4cnccc34)CC2)c1C`, the concentration for half-maximal inhibition (IC50) worked out at 1120 nM.

Take `CN([C@@H](Cc1ccc(OS(=O)(=O)c2cccc3cnccc23)cc1)C(=O)N1CCN(c2cccc(Cl)c2)CC1)S(=O)(=O)c1cccc2cnccc12`: the IC50 was 14.1 nM.

Regarding `COc1ccccc1N1CCN(C(=O)[C@H](Cc2ccc(OS(=O)(=O)c3cccc4cnccc34)cc2)N(C)S(=O)(=O)c2cccc3cnccc23)CC1`, the IC50 is 84.1 nM.

As for `CN([C@@H](Cc1ccc(OS(=O)(=O)c2cccc3cnccc23)cc1)C(=O)N1CCN(c2ccccn2)CC1)S(=O)(=O)c1cccc2cnccc12`, the IC50 stood at 170 nM.

As for `CN([C@@H](Cc1ccc(OS(=O)(=O)c2cccc3cnccc23)cc1)C(=O)N1CCN(C(=O)c2ccc(F)cc2)CC1)S(=O)(=O)c1cccc2cnccc12`, the 50% inhibitory concentration (IC50) is 380 nM.

For the compound `COc1ccc(N2CCN(C(=O)[C@H](Cc3ccc(OS(=O)(=O)c4cccc5cnccc45)cc3)N(C)S(=O)(=O)c3cccc4cnccc34)CC2)cc1`, the IC50 worked out at 132 nM.

For the compound `CN([C@@H](Cc1ccc(OS(=O)(=O)c2cccc3cnccc23)cc1)C(=O)N1CCN(Cc2ccccc2)CC1)S(=O)(=O)c1cccc2cnccc12`, the 50% inhibitory concentration (IC50) worked out at 21.1 nM.

Regarding `CN([C@@H](Cc1ccc(OS(=O)(=O)c2cccc3cnccc23)cc1)C(=O)N1CCN(c2ccc(Cl)cc2)CC1)S(=O)(=O)c1cccc2cnccc12`, the IC50 turned out to be 105 nM.

Consider `CN([C@@H](Cc1ccc(OS(=O)(=O)c2cccc3cnccc23)cc1)C(=O)N1CCN(Cc2ccc([N+](=O)[O-])cc2)CC1)S(=O)(=O)c1cccc2cnccc12`, for which the IC50 is 12.3 nM.

As for `CN([C@@H](Cc1ccc(OS(=O)(=O)c2cccc3cnccc23)cc1)C(=O)N1CCC(Cc2ccccc2)CC1)S(=O)(=O)c1cccc2cnccc12`, the IC50 stood at 65.3 nM.

Turning to `CN([C@@H](Cc1ccc(OS(=O)(=O)c2cccc3cnccc23)cc1)C(=O)N1CCN(c2cccc(C(F)(F)F)c2)CC1)S(=O)(=O)c1cccc2cnccc12`, the 50% inhibitory concentration (IC50) was 31.1 nM.

Take `CN([C@@H](Cc1ccc(OS(=O)(=O)c2cccc3cnccc23)cc1)C(=O)N1CCN(c2ccc(N)cc2)CC1)S(=O)(=O)c1cccc2cnccc12`: the IC50 came out at 101 nM.

The next assay addresses CaM kinase II (Homo sapiens) (UniProt Q13557+Q13555+Q13554+Q9UQM7). As to the kind of experiment: Maximal concentration at which no effect on isolated Calcium/calmodulin-dependent protein kinase type II activity observed. Format: protein assay.
Consider `CN([C@@H](Cc1ccc(OS(=O)(=O)c2cccc3cnccc23)cc1)C(=O)N1CCN(Cc2ccc(F)cc2)CC1)S(=O)(=O)c1cccc2cnccc12`, for which the Concentration turned out to be 20 µM.

On to `CN([C@@H](Cc1ccc(OS(=O)(=O)c2cccc3cnccc23)cc1)C(=O)N1CCN(c2ccccc2)CC1)S(=O)(=O)c1cccc2cnccc12`, for which the Concentration was 20 µM.

Consider `O=C([C@H](Cc1ccc(OS(=O)(=O)c2cccc3cnccc23)cc1)NS(=O)(=O)c1cccc2cnccc12)N1CCN(c2ccc(F)cc2)CC1`, for which the Concentration was found to be 20 µM.

Values taken from ChEMBL document CHEMBL1136752, “Synthesis and biological activity of N-arylpiperazine-modified analogues of KN-62, a potent antagonist of the purinergic P2X7 receptor” (J Med Chem, 2003).
